Data on 25 compounds can be found in ChEMBL document CHEMBL3124781, “Heat shock protein 70 inhibitors. 1. 2,5'-thiodipyrimidine and 5-(phenylthio)pyrimidine acrylamides as irreversible binders to an allosteric site on heat shock protein 70” (J Med Chem, 2014).

Molecules are shown by their SMILES. Calls of active or inactive are those of the source. The calls are words filed in the database; no cut-off is given here.

The nature of test [1]: Inhibition of His-tagged Escherichia coli DNAK assessed as inhibition of DNAJ complex formation.
The subject of test [2] is SK-BR-3. In words: Induction of apoptosis in human SKBR3 cells assessed as PARP cleavage by Western blotting analysis. It is filed as functional, cell-based. A digest of the protocol:
(§1)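 SKBr3 cells at 60–70% confluence treated with compound or DMSO for the indicated times. Lysed in 50 mM Tris pH 7.4, 150 mM NaCl, 1% NP-40. 10–50 μg protein (BCA) resolved by SDS–PAGE and immunoblotted for HER2, Raf-1, or the PARP p85 fragment, with β-actin as loading control.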

A short description of test [3]: Inhibition of Hsp70 in human SKBR3 cells assessed as HER2 protein degradation by Western blotting analysis. It is filed as cell-based. The note with it: SK-BR-3. Put shortly: as §1
A short description of test [4]: Inhibition of Hsp70 in human SKBR3 cells assessed as RAF1 protein degradation by Western blotting analysis. It is filed as cell-based. Particulars: SK-BR-3. Put shortly:
as §1

Test [5] concerns the target Heat shock protein HSP 90-beta (Homo sapiens, UniProt P08238). In words: Displacement of GM-cy3B from Hsp90 in human SKBR3 cells after 24 hrs by fluorescence polarization assay. Also noted: species or system SK-BR-3. A digest of the protocol: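 Final 6 nM GM-cy3B with 3 μg SKBr3 lysate protein; compound in triplicate; geldanamycin as positive control. Shaken 24 h at 4 °C, mP read. Concentration displacing 50% of bound tracer obtained by curve fitting.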

The subject of the next test is Kasumi 1. Description: Growth inhibition of human Kasumi-1 cells expressing p-gp/MDR1 after 72 hrs by Alamar Blue assay. It is filed as functional, cell-based. Particulars: Kasumi 1, 72 h. A digest of the protocol: (§2)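 Cells plated 8000/well (SKBr3, adherent) or 20000/well (Kasumi-1, suspension) and left 24 h at 37 °C. Compound added in triplicate for 72 h. Alamar Blue (50 μM) added; fluorescence (ex 530/em 580 nm) read 6 h later.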

In a further test the test system is MOLM-13. Description: Induction of apoptosis in human MOLM13 assessed as caspase 3/7 activation using Z-DEVD-R110 as substrate pretreated for 16 hrs followed by substrate addition by fluorescence-based assay. Type of test: functional, cell-based. A digest of the protocol: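 MOLM-13 cells (30000/well, RPMI) rested up to 24 h at 37 °C, 5% CO2. Treated 16 h with compound or DMSO, in triplicate. Then buffer added containing 10 mM HEPES pH 7.5, 2 mM EDTA, 0.1% CHAPS and 25 μM Z-DEVD-R110. Fluorescence read once stable; % increase in apoptotic cells calculated versus control.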

Test [6] in a line: Growth inhibition of human SKBR3 cells after 72 hrs by Alamar Blue assay. It is filed as functional, cell-based. Particulars: SK-BR-3, 72 h. Put shortly:
as §2

The test system of test [7] is SK-BR-3. In words: (§3) Inhibition of Hsp70 in human SKBR3 cells assessed as inhibition of HOP complex formation after 24 hrs by Western blotting analysis. It is filed as cell-based. Put shortly: (§4)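 SKBr3 cells treated 24 h at the indicated concentrations, then lysed (20 mM Tris pH 7.4, 25 mM NaCl, 0.1% NP-40, protease inhibitors). 500 μg protein immunoprecipitated overnight at 4 °C with anti-Hsp70 BB70 (normal IgG as negative control) and protein G beads. Beads washed five times; co-precipitated HOP detected by Western blot.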

A short description of test [8]: as §3. It is filed as cell-based. Particulars: SK-BR-3, 24 h. Put shortly:
as §4

Test [9] relates to SK-BR-3. In words: Binding affinity to Hsp70 in human SKBR3 cells after 1 hr by […] in presence of N-(6-Amino-2-((4,6-dimethoxy-2-(4-methylpiperazin-1-yl)-pyrimidin-5-yl)thio)pyrimidin-4-yl)acrylamide. It is filed as cell-based. Put shortly: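 Cells pretreated 2 h with increasing concentrations of soluble competitor, then lysed (20 mM Tris pH 7.4, 25 mM NaCl, 0.1% NP-40). Extract (500 μg protein) incubated overnight with beads carrying biotinylated ligand (50 μM, loaded 1 h at 4 °C). Beads washed in high-salt buffer (1 M NaCl), run on SDS–PAGE, and silver stained.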

Heat shock protein HSP 90-beta, sequence (P08238 whole entry): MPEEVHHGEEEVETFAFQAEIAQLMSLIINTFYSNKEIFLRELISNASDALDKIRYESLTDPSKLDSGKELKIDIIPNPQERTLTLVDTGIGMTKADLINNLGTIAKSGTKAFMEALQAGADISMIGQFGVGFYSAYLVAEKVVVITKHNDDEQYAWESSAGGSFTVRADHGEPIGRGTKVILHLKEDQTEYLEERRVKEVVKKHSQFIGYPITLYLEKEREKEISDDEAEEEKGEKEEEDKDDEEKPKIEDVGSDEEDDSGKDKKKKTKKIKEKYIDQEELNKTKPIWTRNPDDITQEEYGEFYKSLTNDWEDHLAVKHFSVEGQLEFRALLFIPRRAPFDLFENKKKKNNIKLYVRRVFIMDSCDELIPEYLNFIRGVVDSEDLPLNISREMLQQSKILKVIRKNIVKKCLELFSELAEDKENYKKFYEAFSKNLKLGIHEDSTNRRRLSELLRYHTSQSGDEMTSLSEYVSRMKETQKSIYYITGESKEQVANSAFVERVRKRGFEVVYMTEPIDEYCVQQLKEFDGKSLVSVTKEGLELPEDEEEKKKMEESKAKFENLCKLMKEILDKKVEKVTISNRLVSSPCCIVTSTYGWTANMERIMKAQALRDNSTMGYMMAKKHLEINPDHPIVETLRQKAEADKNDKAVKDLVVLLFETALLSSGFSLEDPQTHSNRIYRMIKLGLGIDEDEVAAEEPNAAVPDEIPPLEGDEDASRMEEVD

As to `O=c1c(O)c(-c2cc(O)c(O)c(O)c2)oc2cc(O)cc(O)c12` [MYRICETIN], the IC50 is 14.5 µM in test [1], above 100 µM in the test on SK-BR-3 [2], above 100 µM in [3] and above 100 µM in [4].
In the case of `C=CC(=O)Nc1cc(N)nc(Sc2c(OC)nc(N)nc2OC)n1`, the half-inhibitory concentration (IC50) is above 500 µM in test [5]; 3.9 µM in the test with Kasumi 1; 7.5 µM in the test on SK-BR-3 [2]; 5 µM in test [3]; 4.5 µM in the test with MOLM-13; 3.2 µM in [6]. Moreover, the IC50 in test [4] is 3.5 µM.
On to `C=CC(=O)Nc1ccnc(Sc2c(OC)nc(OC)nc2OC)n1`, for which, in the test on MOLM-13, the concentration for half-maximal inhibition (IC50) came out at 7.5 µM.
Take `C=CC(=O)Nc1ccnc(Sc2c(C)nc(N3CCOCC3)nc2C)n1`: the values for the concentration for half-maximal inhibition (IC50) in the test with Kasumi 1 and with MOLM-13 were 14.4 µM and 15.4 µM, respectively.
`C=CC(=O)Nc1cc(N)nc(Sc2c(OCC)nc(N3CCN(C)CC3)nc2OCC)n1`: the IC50 was above 500 µM in test [5]; 0.89 µM in the test on Kasumi 1; 1.5 µM in the test on SK-BR-3 [2]; 1 µM in [3]; 4 µM in the test on MOLM-13; 1.1 µM in test [6]. The IC50 in test [8] is 1.73 µM; in test [4], 2.5 µM. For the same compound, the inhibition result in the test with SK-BR-3 [7] was “Dose-dependent effect”.
`C=CC(=O)Nc1cc(N)nc(Sc2c(OC)nc(N3CCN(CCOCCOCCOCCO)CC3)nc2OC)n1`: the IC50 was above 500 µM in test [5]; 3.8 µM with Kasumi 1; 10 µM in the test on SK-BR-3 [2]; 2.5 µM in test [3]; 14.3 µM in the test on MOLM-13; 7.5 µM in test [6].
Take `C=CC(=O)Nc1ccnc(Sc2c(OC)nc(N3CCCCC3)nc2OC)n1`: the IC50 in the test on Kasumi 1 came out at 3.15 µM; in the test on MOLM-13, 12.4 µM.
`C=CC(=O)Nc1cccc(Sc2c(OC)nc(N3CCN(C)CC3)nc2OC)c1` came in with an IC50 in the test with Kasumi 1 of 7.8 µM.
With `C=CC(=O)Nc1cccc(Sc2c(OC)nc(N3CCOCC3)nc2OC)c1`, the IC50 in [5] was above 500 µM; with Kasumi 1, 46.5 µM; in the test on SK-BR-3 [2], 10 µM; in test [3] it was 15 µM; in the test on MOLM-13, 27.5 µM; in [6] it was 16.5 µM. The IC50 in [4] worked out at 20 µM.
As to `C=CC(=O)Nc1cc(N)nc(Sc2c(OC)nc(N3CCN(C)CC3)nc2OC)n1`, the IC50 was above 500 µM in [5]; 0.9 µM in the test on Kasumi 1; 2 µM in the test on SK-BR-3 [2]; 0.7 µM in test [3]; 1.2 µM with MOLM-13; 0.8 µM in [6]. Moreover, in test [4], the IC50 was determined as 1.7 µM.
As to `C=CC(=O)Nc1cc(N)nc(Sc2c(OC)nc(N3CCN(C)CC3)nc2OCCOCCOCCOCCO)n1`, the IC50 in test [5] is above 500 µM; in the test on Kasumi 1 it was 76.5 µM; in the test on SK-BR-3 [2], 100 µM; in [3], 75 µM; in the test with MOLM-13, 100 µM; in [6] it was 50 µM. The IC50 in test [4] came out at 60 µM.
For the compound `C=CC(=O)Nc1ccnc(Sc2c(OC)nc(N3CCN(C)CC3)nc2OC)n1`, the IC50 in test [5] is above 500 µM; in the test on Kasumi 1 it was 1.25 µM; in the test with SK-BR-3 [2], 7.5 µM; in [3], 7.5 µM; with MOLM-13 it was 4 µM; in [6] it was 1.2 µM. Further, the half-maximal inhibitory concentration (IC50) in test [4] is 5 µM.
For the compound `C=CC(=O)Nc1cc(N)nc(Sc2c(OCC)nc(N3CCOCC3)nc2OCC)n1`, the 50% inhibitory concentration (IC50) turned out to be 2.2 µM in the test with Kasumi 1 and 10.5 µM in the test on MOLM-13.
Turning to `C=CC(=O)Nc1cc(N)nc(Sc2c(OCC)nc(N3CCCCC3)nc2OCC)n1`, the IC50 in test [5] is above 500 µM; in the test with Kasumi 1 it was 4.5 µM; in the test on SK-BR-3 [2], 10 µM; in [3], 2 µM; in the test with MOLM-13, 4 µM; in test [6], 7 µM. The IC50 in test [4] stood at 3.1 µM.
Consider `C=C(C)C(=O)Nc1cccc(Sc2c(OC)nc(N3CCN(C)CC3)nc2OC)c1`, for which the 50% inhibitory concentration (IC50) with MOLM-13 is 60 µM.
With `C=CC(=O)Nc1cc(N)nc(Sc2c(OC)nc(N3CCCCC3)nc2OC)n1`, the half-inhibitory concentration (IC50) in test [5] was above 250 µM; with Kasumi 1, 17.1 µM; with SK-BR-3 [2] it was 5 µM; in test [3] it was 2.5 µM; in the test on MOLM-13 it was 16.2 µM; in test [6] it was 9 µM. Also, in test [4], the IC50 is 7.5 µM.
Take `C=CC(=O)Nc1ccnc(Sc2c(C)nc(N3CCN(C)CC3)nc2C)n1`: the half-inhibitory concentration (IC50) is above 500 µM in test [5]; 5 µM with SK-BR-3 [2]; 4 µM in test [3]; 6 µM in the test with MOLM-13; 1.8 µM in test [6]; 5 µM in test [4].
As to `C=CC(=O)Nc1cc(N)nc(Sc2c(OC)nc(N3CCOCC3)nc2OC)n1`, the half-inhibitory concentration (IC50) with MOLM-13 is 12.1 µM.
Consider `C=CC(=O)Nc1ccnc(Sc2c(OC)nc(N3CCOCC3)nc2OC)n1`, for which the IC50 amounted to 2 µM in the test on Kasumi 1 and 7.2 µM in the test with MOLM-13.
Regarding `C=C(C)C(=O)Nc1ccnc(Sc2c(C)nc(N3CCN(C)CC3)nc2C)n1`, the 50% inhibitory concentration (IC50) in test [5] was above 500 µM; in the test with Kasumi 1, 35 µM; in the test with SK-BR-3 [2] it was 40 µM; in test [3], 30 µM; with MOLM-13, 45 µM; in test [6], 16.7 µM. Further, in [4], the IC50 turned out to be 50 µM.
Consider `C=CC(=O)Nc1ccnc(Sc2c(OC)nc(N3CCCC3)nc2OC)n1`, for which the IC50 in test [5] is above 500 µM; in the test on Kasumi 1, 46.1 µM; with SK-BR-3 [2], 25 µM; in test [3], 20 µM; in the test with MOLM-13, above 100 µM; in [6], 5 µM. Also, the half-maximal inhibitory concentration (IC50) in test [4] is 17 µM.
In the case of `C/C=C/C(=O)Nc1ccnc(Sc2c(C)nc(N3CCN(C)CC3)nc2C)n1`, the IC50 with Kasumi 1 is 20 µM; in the test with MOLM-13, 32 µM.
As for `C=CC(=O)Nc1cc(N)nc(Sc2c(OC)nc(N3CCN(CCOCCOCCOCCOC(=O)CCCC[C@@H]4SC[C@@H]5NC(=O)N[C@@H]54)CC3)nc2OC)n1`, in the test with SK-BR-3 [9], the result was Active.
Turning to `C=CC(=O)Nc1ccnc(Sc2c(OC)nc(N3CC[N+](C)([O-])CC3)nc2OC)n1`, the IC50 with Kasumi 1 and with MOLM-13 was above 100 µM in each case.
Regarding `C#CCCCn1c(Cc2cc(OC)c(OC)c(OC)c2Cl)nc2c(N)nc(F)nc21`, the IC50 amounted to 2 µM in test [3], 2.9 µM in test [6] and 2.5 µM in test [4].
